Assay results: ChEMBL document CHEMBL1134940, “Highly potent non-peptidic inhibitors of the HCV NS3/NS4A serine protease” (Bioorg Med Chem Lett, 2002)

Assays:
Assay type in all cases: protein-complex assay, Hepacivirus hominis
[1] = molecular target: T1, Hepatitis C virus serine protease, NS3/NS4A (Hepatitis C virus, UniProt A3EZI9+D2K2A8); experiment: Inhibition of HCV serine protease NS3/NS4A in the presence of EDTA
Procedure, shortened: (§1)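 No Zn(II) added; EDTA included. Inhibitor at varying concentrations preincubated 30 min at room temperature (21–24 °C). Reaction started with the quenched-fluorescence substrate Ac-DED(Edans)EE-Abu[COO]-ASK(Dabcyl)-CONH₂.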

[2] = molecular target: T1, Hepatitis C virus serine protease, NS3/NS4A; experiment: Inhibition of HCV serine protease NS3/NS4A in the presence of Zn
Procedure, shortened: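 Same setup run with ZnCl₂ added instead of EDTA. NS3 protease construct (first 183 residues; 12 nM active sites) plus the 17-residue NS4A surrogate peptide. Inhibitor at several concentrations preincubated 30 min at 21–24 °C. The Edans/Dabcyl quenched-fluorescence depsipeptide substrate was then added to start the reaction.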

[3] = molecular target: T1, Hepatitis C virus serine protease, NS3/NS4A; experiment: Inhibition of HCV serine protease NS3/NS4A in the presence of EDTA.; procedure, shortened: as §1

T1 sequence (D2K2A8 whole entry): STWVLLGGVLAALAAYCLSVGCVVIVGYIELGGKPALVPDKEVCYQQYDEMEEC
T1 sequence (A3EZI9 whole entry): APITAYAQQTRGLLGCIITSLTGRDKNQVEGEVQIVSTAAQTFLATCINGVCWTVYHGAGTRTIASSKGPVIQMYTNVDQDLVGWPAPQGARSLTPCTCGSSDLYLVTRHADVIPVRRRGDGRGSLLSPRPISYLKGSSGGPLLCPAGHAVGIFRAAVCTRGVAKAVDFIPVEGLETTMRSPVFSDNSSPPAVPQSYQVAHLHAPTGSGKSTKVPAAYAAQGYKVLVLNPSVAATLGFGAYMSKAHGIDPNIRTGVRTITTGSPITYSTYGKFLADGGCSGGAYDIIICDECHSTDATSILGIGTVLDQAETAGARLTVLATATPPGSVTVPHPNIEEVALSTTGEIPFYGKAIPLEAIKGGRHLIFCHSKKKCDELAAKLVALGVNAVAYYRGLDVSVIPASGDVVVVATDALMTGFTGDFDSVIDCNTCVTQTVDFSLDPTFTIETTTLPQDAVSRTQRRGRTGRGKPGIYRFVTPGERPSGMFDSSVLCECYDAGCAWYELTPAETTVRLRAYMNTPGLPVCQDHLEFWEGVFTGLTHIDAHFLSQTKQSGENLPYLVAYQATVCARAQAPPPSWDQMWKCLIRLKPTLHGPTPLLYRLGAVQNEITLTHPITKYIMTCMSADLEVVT

Structure (SMILES)	Ki [1] [µM]	Ki [2] [µM]	Ki [3] [µM]
CC(c1nc2ccc(C(N)=O)cc2[nH]1)c1nc2cc(C(=O)C(CP(=O)(O)O)C(=O)O)ccc2n1C (centres undefined)	> 300	> 300	
Cn1c(C(F)c2nc3c(F)cc(F)cc3[nH]2)nc2ccc(C(=O)NC(CP(=O)(O)O)C(=O)O)cc21 (centres undefined)		0.66	91
COP(=O)(O)CC(NC(=O)c1ccc2nc(Cc3nc4ccc(C(N)=O)cc4[nH]3)n(C)c2c1)C(=O)O (centres undefined)	38.1	1.36	
Cc1cccc2[nH]c(C(F)(F)c3nc4ccc(C(=O)NC(CP(=O)(O)O)C(=O)O)cc4n3C)nc12 (centres undefined)		21	66
COc1ccc2nc(Cc3nc4ccc(C(=O)NC(CP(=O)(O)O)C(=O)O)cc4n3C)[nH]c2c1 (centres undefined)		0.2	187
Cn1c(C(F)(F)c2nc3ccc(C(N)=O)cc3[nH]2)nc2ccc(C(=O)NC(CP(=O)(O)O)C(=O)O)cc21 (centres undefined)		1.2	74
Cn1c(Cc2nc3ccc(C(=O)NC(CP(=O)(O)O)C(=O)O)cc3n2C)nc2ccccc21 (centres undefined)	140	3.8	
Cn1c(C(F)(F)c2nc3ccc(C(=O)NC(CP(=O)(O)O)C(=O)O)cc3[nH]2)nc2ccc(C(=O)NC(CP(=O)(O)O)C(=O)O)cc21 (centres undefined)		0.073	15
Cn1c(Cc2nc3c(F)cc(F)c(F)c3[nH]2)nc2ccc(C(=O)NC(CP(=O)(O)O)C(=O)O)cc21 (centres undefined)		0.35	22
Cn1c(C(F)c2nc3ccccc3[nH]2)nc2ccc(C(=O)NC(CP(=O)(O)O)C(=O)O)cc21 (centres undefined)		0.47	37
Cn1c(Cc2nc3ccccc3[nH]2)nc2ccc(C(=O)NC(CP(=O)(O)O)C(=O)O)cc21 (centres undefined)		0.45	> 300
Cn1c(C(F)(F)c2nc3ccc(C(=O)NC(CP(=O)(O)O)C(=O)O)cc3[nH]2)nc2ccc(C(=O)NC(CP(=O)(O)O)C(=O)NC(CP(=O)(O)O)C(=O)O)cc21 (centres undefined)		0.027	1
Cn1c(Cc2nc3cc(C(N)=O)ccc3[nH]2)nc2ccc(C(=O)NC(CP(=O)(O)O)C(=O)O)cc21 (centres undefined)		0.2	170
COc1cccc2[nH]c(Cc3nc4ccc(C(=O)NC(CP(=O)(O)O)C(=O)O)cc4n3C)nc12 (centres undefined)		0.49	24
CC(C)(C)Cn1c(Cc2nc3ccccc3[nH]2)nc2ccc(C(=O)NC(CP(=O)(O)O)C(=O)O)cc21 (centres undefined)		0.61	> 300
Cc1ccc2nc(Cc3nc4ccc(C(=O)NC(CP(=O)(O)O)C(=O)O)cc4n3C)[nH]c2c1 (centres undefined)		0.24	98
Cn1c(Cc2nc3cc(F)ccc3[nH]2)nc2ccc(C(=O)NC(CP(=O)(O)O)C(=O)O)cc21 (centres undefined)	95	0.28	
Cn1c(Cc2nc3cc(F)c(F)cc3[nH]2)nc2ccc(C(=O)NC(CP(=O)(O)O)C(=O)O)cc21 (centres undefined)	25	0.21	
CC(c1ncc[nH]1)c1nc2ccc(C(=O)NC(CP(=O)(O)O)C(=O)O)cc2n1C (centres undefined)	110	83	
Cn1c(Cc2nc3cc(C(F)(F)F)ccc3[nH]2)nc2ccc(C(=O)NC(CP(=O)(O)O)C(=O)O)cc21 (centres undefined)	70	0.41	
Cn1c(C(F)(F)c2nc3ccccc3[nH]2)nc2ccc(C(=O)NC(CP(=O)(O)O)C(=O)NC(CP(=O)(O)O)C(=O)O)cc21 (centres undefined)		0.82	19.6
Cn1c(Cc2nc3c(F)c(F)c(F)c(F)c3[nH]2)nc2ccc(C(=O)NC(CP(=O)(O)O)C(=O)O)cc21 (centres undefined)		0.28	17
Cn1c(C(F)c2nc3c(F)c(F)cc(F)c3[nH]2)nc2ccc(C(=O)NC(CP(=O)(O)O)C(=O)O)cc21 (centres undefined)		0.55	72

Structure (SMILES)	Ki [1] [µM]	Ki [2] [µM]	Ki [3] [µM]
Cn1c(C(F)(F)c2nc3c(F)cc(F)cc3[nH]2)nc2ccc(C(=O)NC(CP(=O)(O)O)C(=O)O)cc21 (centres undefined)		1.4	25
Cn1c(Cc2nc3c(F)c(F)ccc3[nH]2)nc2ccc(C(=O)NC(CP(=O)(O)O)C(=O)O)cc21 (centres undefined)		0.27	140
CC(C)Cn1c(Cc2nc3ccccc3[nH]2)nc2ccc(C(=O)NC(CP(=O)(O)O)C(=O)O)cc21 (centres undefined)		0.37	> 300
O=C(NC(CP(=O)(O)O)C(=O)O)c1ccc2nc(Cc3nc4ccccc4[nH]3)n(CC3CC3)c2c1 (centres undefined)		0.14	140
Cn1c(Cc2nc3c(F)cc(F)cc3[nH]2)nc2ccc(C(=O)NC(CP(=O)(O)O)C(=O)O)cc21 (centres undefined)	58	0.24	
Cn1c(C(F)(F)c2nc3ccc(Cl)cc3[nH]2)nc2ccc(C(=O)NC(CP(=O)(O)O)C(=O)O)cc21 (centres undefined)		2.4	38
Cn1c(Cc2nc3ccc(Cl)cc3[nH]2)nc2ccc(C(=O)NC(CP(=O)(O)O)C(=O)O)cc21 (centres undefined)	130	0.38	
CC(=O)NCc1nc2ccc(C(=O)NC(CP(=O)(O)O)C(=O)O)cc2n1C (centres undefined)	150	32	
CC(c1nc2ccccc2[nH]1)c1nc2cccc(C(=O)NC(CP(=O)(O)O)C(=O)O)c2n1C (centres undefined)	181	1.2	
Cn1c(Cc2nc3c(F)c(F)c(F)cc3[nH]2)nc2ccc(C(=O)NC(CP(=O)(O)O)C(=O)O)cc21 (centres undefined)		0.2	21
CC(C)n1c(Cc2nc3ccccc3[nH]2)nc2ccc(C(=O)NC(CP(=O)(O)O)C(=O)O)cc21 (centres undefined)		12	> 300
COC(=O)C(CP(=O)(O)O)NC(=O)c1ccc2[nH]c(C(F)(F)c3nc4ccc(C(=O)NC(CP(=O)(O)O)C(=O)OC)cc4n3C)nc2c1 (centres undefined)		0.277	32
Cn1c(Cc2nc3ccc(C(N)=O)cc3[nH]2)nc2ccc(C(=O)NCC(=O)O)cc21	> 300	68	
Cn1c(C(F)(F)c2nc3cc(F)c(F)cc3[nH]2)nc2ccc(C(=O)NC(CP(=O)(O)O)C(=O)O)cc21 (centres undefined)		4	15
Cn1c(Cc2nc3ccc(C(=O)NC(CP(=O)(O)O)C(=O)O)cc3[nH]2)nc2ccc(C(=O)NC(CP(=O)(O)O)C(=O)O)cc21 (centres undefined)		0.1	21
Cn1c(C(F)(F)c2nc3c(F)c(F)cc(F)c3[nH]2)nc2ccc(C(=O)NC(CP(=O)(O)O)C(=O)O)cc21 (centres undefined)		2.9	12
Cn1c(C(F)(F)c2nc3ccccc3[nH]2)nc2ccc(C(=O)NC(CP(=O)(O)O)C(=O)O)cc21 (centres undefined)			1.1
CC(c1nc2ccccc2[nH]1)c1nc2ccc(C(=O)NC(CP(=O)(O)O)C(=O)O)cc2n1C (centres undefined)	215	0.23	
CC(C)CCn1c(Cc2nc3ccccc3[nH]2)nc2ccc(C(=O)NC(CP(=O)(O)O)C(=O)O)cc21 (centres undefined)		0.87	> 300
Cn1c(Cc2nc3ccc(O)cc3[nH]2)nc2ccc(C(=O)NC(CP(=O)(O)O)C(=O)O)cc21 (centres undefined)		0.19	250
Cc1cccc2[nH]c(Cc3nc4ccc(C(=O)NC(CP(=O)(O)O)C(=O)O)cc4n3C)nc12 (centres undefined)		10	> 300
Cn1c(C(F)(F)c2nc3cc(F)ccc3[nH]2)nc2ccc(C(=O)NC(CP(=O)(O)O)C(=O)O)cc21 (centres undefined)		1.3	55
